Test results as given in ChEMBL document CHEMBL2440059, “Antiproliferative, antiandrogenic and cytotoxic effects of novel caffeic acid derivatives in LNCaP human androgen-dependent prostate cancer cells” (Bioorg Med Chem, 2013).
Active and inactive are the calls of the source. No cut-off for these calls is given here.

Legend:
LNCaP [1] = experiment: Antiproliferative activity against human LNCAP cells after 72 hrs in presence of DHT; format: functional, cell-based
Summary of the method: (§1)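 LNCaP cells (fewer than 18 passages) were seeded at 25 × 10³ cells/well on electrode-microarray plates in phenol red-free medium with 10% stripped FBS. After 24 h they were exposed to compounds with or without 0.1 nM DHT, in 0.2% final DMSO. Proliferation was tracked as impedance in real time over 72 h. Duplicates, three experiments; doubling time was derived from the growth rate.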

[2] = system: Radical scavenging activity; experiment: Antioxidant activity assessed as DPPH radical scavenging activity after 30 mins by spectrophotometry; format: functional
Summary of the method: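 Ethanolic DPPH ([…], stock) was mixed 1:1 with increasing concentrations of compound in ethanol and held in the dark 30 min at room temperature. Absorbance was read at 520 nm, with control OD accepted within 0.350–0.360. Activity was taken as % inhibition of absorbance and IC50 came from a variable-slope sigmoidal fit. Triplicates, two independent experiments.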

LNCaP [3] = experiment: Cytotoxicity against human LNCAP cells assessed as reduction in cell viability after 24 hrs by WST-1 assay
LNCaP [4] = experiment: Induction of androgen receptor protein expression in human LNCAP cell nucleus at 1 to 30 uM after 24 hrs by chemoluminescence assay in presence of DHT relative to cytoplasm; format: functional
Summary of the method: (§2)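 Near-confluent LNCaP cells were switched to steroid-free medium for 24 h, then exposed 24 h to compounds with or without 10 nM DHT. Nuclear and cytoplasmic fractions were extracted and assayed by BCA. Protein (40 μg) was run on SDS-PAGE, blotted to PVDF, and probed overnight at 4 °C with anti-AR, then with an HRP anti-rabbit secondary. Duplicates, three experiments.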

LNCaP [5] = experiment: Antiproliferative activity against human LNCAP cells at 0.3 uM after 72 hrs in presence of DHT; format: functional, cell-based; summary of the method: as §1
LNCaP [6] = experiment: Cytotoxicity against human LNCAP cells assessed as reduction in cell viability at 100 uM after 24 hrs by WST-1 assay; format: functional
Summary of the method: (§3)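 LNCaP cells were acclimatised 24 h in complete medium, after which the medium was refreshed. Compounds were added from DMSO (0.1% final, 0.1% DMSO controls) over 0.1–100 μM for a 24 h exposure. Quadruplicate wells, three experiments. IC50 came from a variable-slope sigmoidal concentration–response fit.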

LNCaP [7] = experiment: Induction of androgen receptor protein expression in human LNCAP cell nucleus at 1 to 30 uM after 24 hrs by chemoluminescence assay in presence of DHT relative to control; format: functional; summary of the method: as §2
LNCaP [8] = experiment: Antiproliferative activity against human LNCAP cells at 10 uM after 72 hrs in presence of DHT; format: functional, cell-based; summary of the method: as §1
LNCaP [9] = experiment: Antiandrogenic activity in human LNCAP cells assessed as reduction in DHT-stimulated PSA release after 24 hrs by ELISA
LNCaP [10] = experiment: Induction of androgen receptor protein expression in human LNCAP cell nucleus at > 10 uM after 24 hrs by chemoluminescence assay in presence of DHT; format: functional, cell-based; summary of the method: as §2
LNCaP [11] = experiment: Reduction of androgen receptor protein expression in human LNCAP cell cytoplasm at > 10 uM after 24 hrs by chemoluminescence assay in presence of DHT; format: functional, cell-based; summary of the method: as §2
LNCaP [12] = experiment: Cytotoxicity against human LNCAP cells at 1 uM after 24 hrs by WST-1 assay; format: functional, cell-based; summary of the method: as §3
LNCaP [13] = experiment: Antiproliferative activity against human LNCAP cells at 1 to 10 uM after 72 hrs in presence of DHT; format: functional, cell-based; summary of the method: as §1
PC-3 = experiment: Antiproliferative activity against human PC3 cells after 72 hrs by trypan blue assay; format: cell-based; details: PC-3, 72 h

IC50 [2] [µM] | Structure (SMILES) | Activity (LNCaP [1]) | IC50 (LNCaP [3]) [µM] | inhibition at 100 µM (LNCaP [6]) [%] | other results
15.3 | O=C(/C=C/c1ccc(O)c(O)c1)OCc1ccccc1 [BENZYL CAFFEATE] | Dose-dependent effect | 45.6 | – | –
15.1 | O=C(/C=C/c1ccc(O)c(O)c1)OCCC1CCCCC1 | Dose-dependent effect | 6.8 | > 95 | fold change (FC) (LNCaP [4]): 5; Activity (LNCaP [5]): Active; fold change (FC) (LNCaP [7]): 5; Activity (LNCaP [8]): Active; IC50 (LNCaP [9]): 2 µM; Activity (LNCaP [10]): Active; Activity (LNCaP [11]): Active
13 | CC(C)OC(=O)/C=C/c1ccc(O)c(O)c1 | – | 51.9 | – | –
12.8 | O=C(/C=C/c1ccc(O)c(O)c1)OCCc1ccc(F)cc1 | Dose-dependent effect | 20.8 | > 80 | –
12.6 | CCCCOC(=O)/C=C/c1ccc(O)c(O)c1 [BUTYL CAFFEATE] | – | 45.4 | – | –
11.3 | Cc1ccc(CCOC(=O)/C=C/c2ccc(O)c(O)c2)cc1 | Dose-dependent effect | 14 | > 80 | –
15.3 | O=C(O)/C=C/c1ccc(O)c(O)c1 [CAFFEIC ACID] | – | > 100 | – | Activity (LNCaP [12]): inactive
13.2 | O=C(/C=C/c1ccc(O)c(O)c1)OCCc1cccc2ccccc12 | Dose-dependent effect | 9.3 | > 80 | Activity (LNCaP [8]): Active
17.4 | COc1ccc(CCOC(=O)/C=C/c2ccc(O)c(O)c2)cc1 | – | 47.3 | – | Activity (LNCaP [13]): inactive
21.3 | COC(=O)/C=C/c1ccc(O)c(O)c1 [METHYLCAFFEATE] | – | > 100 | – | Activity (LNCaP [13]): inactive
14.2 | CCCOC(=O)/C=C/c1ccc(O)c(O)c1 | Dose-dependent effect | 60.7 | – | –
11.9 | O=C(/C=C/c1ccc(O)c(O)c1)OCCCc1ccccc1 | Dose-dependent effect | 26.6 | > 80 | –
18.5 | O=C(/C=C/c1ccc(O)c(O)c1)OCC(c1ccccc1)c1ccccc1 | Dose-dependent effect | 20.8 | > 80 | Activity (LNCaP [8]): Active
9.5 | C=C(C)CCOC(=O)/C=C/c1ccc(O)c(O)c1 | – | 20.6 | > 80 | Activity (LNCaP [13]): inactive
23.8 | CC(C)CCOC(=O)/C=C/c1ccc(O)c(O)c1 | – | 45.4 | – | –
12.5 | O=C(/C=C/c1ccc(O)c(O)c1)Oc1ccccc1 | Dose-dependent effect | 65.9 | – | –
13.8 | O=C(/C=C/c1ccc(O)c(O)c1)NCCc1ccccc1 [CAFFEIC ACID PHENETHYL AMIDE] | Dose-dependent effect | > 100 | – | –
13.3 | CCOC(=O)/C=C/c1ccc(O)c(O)c1 [ETHYL CAFFEATE] | – | > 100 | – | Activity (LNCaP [13]): inactive
16.5 | O=C(/C=C/c1ccc(O)c(O)c1)OCCc1ccccc1 [CAFFEIC ACID PHENETHYL ESTER] | Dose-dependent effect | 33.7 | – | fold change (FC) (LNCaP [4]): 5; Activity (LNCaP [5]): Active; IC50 (PC-3): 51.4 µM; fold change (FC) (LNCaP [7]): 5; IC50 (LNCaP [9]): 6.2 µM; Activity (LNCaP [10]): Active; Activity (LNCaP [11]): Active
